Most compounds without a hit are left out; they make up all but 3% or so of the library.
Cneo AK release: Cryptococcus neoformans lysis via adenylate kinase release. C. neoformans lysis, adenylate kinase release luminescence, 4 h; normalised: neutral wells 0, clomiphene wells 100. lysis activity, % at 15 µM. 360,000 compounds, 0.2% hits;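 active means mean lysis activity across replicates of at least 80%, whatever share of replicates individually reach that level; inactive means mean lysis activity below 80%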
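Assay system: C. neoformans cells. Amount: yeast cell density of 5 × 10^6 cells/mL. Technique: AK luminescence. Buffer or medium: YPD. Times: static 4 h at 37 °C with compound, 1 h detection. Dosing: single-point compound dose. Read-out: lysis from increased AK signal.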
Statin myotox sup: protects C2C12 myotubes from simvastatin toxicity. 330,000 compounds, 0.78% hits. rescue of ATP level, % at 7.49 µM. ATP luminescence, 48 h; scaled: DMSO 0, geranylgeraniol control 100;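 active means mean ATP rescue above about 67%, or every replicate alone reaching that limit, limit read from the data, passing the limit was not always enough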;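 further: myotubes were challenged with 10 µM simvastatin during compound exposure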
PGC1a acetyl inh: lowers PGC1a acetylation signal in U2OS cells. inhibition, % at 15.6 µM. AlphaScreen anti-acetyl-lysine; with virally co-expressed GCN5 acetyltransferase. 350,000 compounds, 0.17% hits;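 active means every replicate shows inhibition of at least 40%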
rRNA inh HTS: selective bacterial rRNA inhibition in E. coli; 350,000 compounds, 1.6% hits; GFP signal change (wild-type ribosome), % (no concentration beside the values); AID 720706; E. coli WT GFP vs humanized-ribosome RFP mutants, fluorescence, 24 h; active compounds read low; DMSO median 0, no signal -100;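 active means significant combined selectivity score with lowered wild-type GFP, culture density cut under 30%, mutant RFP and density less affected; inactive means any of these conditions unmet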
S100A4 MyoIIA: blocks human S100A4 binding to myosin IIA peptide; P26447; S100A4/TAMRA-MyoIIA peptide fluorescence polarization; inhibition, % at 10.7 µM; 360,000 compounds, 0.14% hits;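 active means mean inhibition of at least 70% across replicates, with every replicate also reaching that level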
Target sequence (P26447 whole entry, looked up): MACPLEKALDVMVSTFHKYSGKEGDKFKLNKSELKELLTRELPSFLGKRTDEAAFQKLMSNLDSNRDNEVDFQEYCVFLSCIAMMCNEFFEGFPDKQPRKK
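Material: S100A4 monomer (human). Medium: Calcium-containing HEPES buffer, pH 7.2. Probe or stimulus: labelled myosin peptide probe, 5 nM. Compound dosing: one concentration per compound. Timing: polarization read 5 min after assay mix addition, stable 5–60 min. Benchmarks: DMSO as neutral control, TFP as positive control.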
SIRT5 inh: sirtuin-5 (human) deacylase inhibition; Q9NXA8; Purified SirT5, succinyl-peptide AMC, trypsin-coupled fluorescence; inhibition, % at 15 µM; 330,000 compounds, 1.1% hits; in the data active means inhibition above about 15%
Target sequence (Q9NXA8 whole entry, looked up): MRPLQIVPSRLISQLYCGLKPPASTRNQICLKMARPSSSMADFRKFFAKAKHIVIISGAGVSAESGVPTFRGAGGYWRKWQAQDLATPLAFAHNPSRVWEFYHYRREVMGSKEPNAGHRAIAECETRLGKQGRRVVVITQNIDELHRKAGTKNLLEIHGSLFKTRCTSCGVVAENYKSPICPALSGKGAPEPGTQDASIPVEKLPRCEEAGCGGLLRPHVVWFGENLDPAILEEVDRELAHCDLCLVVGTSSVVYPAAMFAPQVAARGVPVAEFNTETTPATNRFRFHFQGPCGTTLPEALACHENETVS
Large screens that a line does not name were inactive.

O=C(C[C@H]1C[C@H]2c3cc(NC(=O)C4CCC4)ccc3O[C@H]2[C@H](CO)O1)NCc1ccc(-c2ccccc2)cc1	PGC1a acetyl inh 63.6
CN1C(=O)c2cc(NC(=O)c3ccc(Cl)cc3)ccc2OC[C@@H]2O[C@H](CC(=O)O)CC[C@@H]21	none (no result: S100A4 MyoIIA, SIRT5 inh)
COC(=O)c1nn(C23CC4CC(CC(C4)C2)C3)c2c1C(=O)N(c1ccc(Br)cc1)C2=O	Statin myotox sup 68 (no result: rRNA inh HTS, S100A4 MyoIIA, SIRT5 inh)
O=C(CN1C(=O)CCS(=O)(=O)c2ccccc21)NCc1ccc2c(c1)OCO2	none (no result: Cneo AK release, rRNA inh HTS, S100A4 MyoIIA, SIRT5 inh)
O=C(Nc1ccc2c(c1)OCCO2)c1cc(-c2ccccc2)nc2ccccc12	none (no result: rRNA inh HTS, S100A4 MyoIIA, SIRT5 inh)
C[C@H](CO)N1C[C@H](C)[C@H](CN(C)S(=O)(=O)c2cccs2)OCc2ccccc2-c2ccccc2C1=O	none
N#Cc1nc(-c2ccccc2)oc1N1CCCCC1	none
CC(=O)N1[C@H](CO)[C@H](c2ccc(-c3ccncc3)cc2)[C@@H]1CNC(=O)CC1CC1	SIRT5 inh 22 (no result: Cneo AK release, Statin myotox sup, PGC1a acetyl inh)
CCC(=O)N1CC2(C1)CN(Cc1cccc(F)c1)[C@@H](CO)c1c2c2ccc(OC)cc2n1C	none (no result: Cneo AK release, Statin myotox sup)
Cc1cc(NS(=O)(=O)c2ccc(NC(=O)COc3ccc(Br)cc3)cc2)nc(C)n1	SIRT5 inh 33
Cc1cc(NS(=O)(=O)c2ccc(NC(=O)COc3c(C)cc(Br)cc3C)cc2)no1	PGC1a acetyl inh 85
CCCOc1cc(C)c(Cl)cc1S(=O)(=O)N(CC)CC	Statin myotox sup 108 (no result: rRNA inh HTS, S100A4 MyoIIA, SIRT5 inh)
CN(C)C(=O)c1cccc(-c2ccc([C@H]3[C@@H](CO)N4CCCCN(S(C)(=O)=O)C[C@@H]34)cc2)c1	SIRT5 inh 41
CNC(=O)CSCc1cnn(-c2ccccc2)c1-n1cccc1	none (no result: rRNA inh HTS, S100A4 MyoIIA, SIRT5 inh)
CCCNC(=O)[C@@H]1[C@@H](CO)[C@@H]2Cn3c(ccc(-c4ccccc4)c3=O)[C@@H]2N1C(=O)c1ccccc1F	none (no result: PGC1a acetyl inh)
C[C@@H]1CN([C@@H](C)CO)S(=O)(=O)c2ccc(C#C[C@@H](C)O)cc2O[C@@H]1CN(C)Cc1ccccc1	none
CCOC(=O)c1nn(-c2cccc(Cl)c2)c(C)c1C(C)=O	Statin myotox sup 123 (no result: rRNA inh HTS, S100A4 MyoIIA, SIRT5 inh)
C[C@H](CO)N1C[C@H](C)[C@H](CN(C)S(=O)(=O)c2ccc(Cl)cc2)OCCCC[C@H](C)Oc2ccc(NS(=O)(=O)c3ccc(F)cc3)cc2C1=O	SIRT5 inh 23
Nc1ccccc1SC(CC(=O)c1ccccc1)c1cccc([N+](=O)[O-])c1 (stereo not drawn)	rRNA inh HTS -24
C[C@H](CO)N1C[C@H](C)[C@@H](CN(C)S(=O)(=O)c2ccccc2)Oc2c(cccc2N(C)C)C1=O	SIRT5 inh 25
CCOc1ccc2ccccc2c1C(=O)N1CCN(c2ccccc2)CC1	SIRT5 inh 19
CO[C@@H]1CN(C)C(=O)c2ccc(NC(=O)Nc3c(C)noc3C)cc2OC[C@H](C)N(C)C[C@@H]1C	none
C[C@@H]1CN([C@H](C)CO)C(=O)c2cc(NS(=O)(=O)c3ccc(F)cc3)ccc2O[C@@H](C)CCCCO[C@H]1CN(C)Cc1ccccc1	none (no result: Statin myotox sup)
Cc1noc(C)c1S(=O)(=O)Nc1ccc2c(c1)C(=O)N([C@@H](C)CO)C[C@@H](C)[C@H](CN(C)C(=O)Nc1cccc3ccccc13)OCCCC[C@@H](C)O2	none (no result: Statin myotox sup)
C[C@@H]1CN([C@@H](C)CO)C(=O)c2cc(C#CC3CCCCC3)cnc2O[C@H]1CN(C)C(=O)Nc1ccccc1	none
COc1cccc(OC)c1OCCCOc1cccc2cccnc12	rRNA inh HTS -29
Cc1c(OCc2ccccc2)c(=O)ccn1Cc1ccccc1	none (no result: Cneo AK release, rRNA inh HTS, S100A4 MyoIIA, SIRT5 inh)
C[C@H](CO)N1C[C@H](C)[C@H](CN(C)C(=O)Nc2ccc3c(c2)OCO3)Oc2c(NC(=O)Nc3ccc4c(c3)OCO4)cccc2C1=O	none
CCC(=O)NC(=S)Nc1ccc(NC(=O)c2ccccc2[N+](=O)[O-])cc1	rRNA inh HTS -22.5 (no result: Statin myotox sup, SIRT5 inh)
C[C@H](CO)N1C[C@H](C)[C@H](CN(C)Cc2ccc(O)cc2)OCc2cn(nn2)CCCC1=O	none
CCOC(=O)c1nn(C23CC4CC(CC(C4)C2)C3)c2c1C(=O)N(c1ccc(C)cc1)C2=O	Statin myotox sup 121 (no result: Cneo AK release, rRNA inh HTS, S100A4 MyoIIA, SIRT5 inh)
